According to ChEMBL document CHEMBL1148692, “Synthesis, antiviral and antitumor activity of 2-substituted-5-amidino-benzimidazoles” (Bioorg Med Chem, 2007):
Activity calls are given as the source filed them. The rule behind the calls is not given here.

What was measured:
Coxsackievirus B5 = test: Antiviral activity against Coxsackievirus B5 in GMK cells by MTT assay; assay type: functional, organism-based; settings: Enterovirus B
Procedure, shortened: (§1)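 GMK monolayers were seeded at 10⁵ cells/mL and grown in DMEM with 10% FBS. Compound dilutions from 10⁻⁴ to 10⁻¹⁰ M were added to one-day-old confluent cells, immediately followed by virus at 10 CCID50 in DMEM with 2% serum. Cell lysis was followed microscopically at 24 h and quantified by MTT, as % CPE inhibition versus infected wells without compound. EC50 is the mean of at least two independent MTT experiments.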

[1] = Growth inhibition of human WI38 cells by MTT assay; assay type: cell-based; settings: WI-38
Procedure, shortened: (§2)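 Cells were kept as monolayers in DMEM with 10% FBS, 2 mM glutamine and antibiotics at 37 °C under 5% CO₂, and seeded at 1–3 × 10⁴ cells/mL. They were exposed for 72 h to five 10-fold dilutions (10⁻⁸–10⁻⁴ M), with DMSO solvent controls. Growth was read by MTT at 570 nm and expressed as percentage growth relative to time-zero and untreated controls. IC50 was obtained by linear regression from quadruplicates in three experiments.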

MCF7 = test: Growth inhibition of human MCF7 cells by MTT assay; assay type: functional, cell-based; procedure, shortened: as §2
MIA PaCa-2 = test: Growth inhibition of human MiaPaCa2 cells by MTT assay; assay type: functional, cell-based; procedure, shortened: as §2
SW-620 = test: Growth inhibition of human SW620 cells by MTT assay; assay type: functional, cell-based; procedure, shortened: as §2
Human alphaherpesvirus 1 = test: Antiviral activity against Herpesvirus 1 in HeLa cells by MTT assay; assay type: functional, organism-based; settings: in the assay text read “by optical evaluation of CPE” for “by MTT assay”; for EC50: Human alphaherpesvirus 1, HeLa
Procedure, shortened: (§3)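 HeLa monolayers were seeded at 10⁵ cells/mL and grown in DMEM with 10% FBS. Compounds were serially diluted from 10⁻⁴ to 10⁻¹⁰ M and added to one-day-old confluent monolayers, which were then immediately infected at 10 CCID50 in DMEM with 2% serum. Cytopathic effect was scored by optical microscopy at 48 h and compared with untreated infected wells. EC50 is the mean of at least three independent evaluations.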

Human echovirus 7 = test: Antiviral activity against Echovirus 7 in GMK cells by MTT assay; assay type: functional, cell-based, Echovirus E7; settings: Enterovirus B; procedure, shortened: as §1
HeLa = test: Growth inhibition of human HeLa cells by MTT assay; assay type: functional, cell-based; procedure, shortened: as §2
NCI-H460 = test: Growth inhibition of human H460 cells by MTT assay; assay type: functional, cell-based; procedure, shortened: as §2
Human adenovirus 5 = test: Antiviral activity against Adenovirus 5 in HeLa cells by MTT assay; assay type: functional, organism-based; settings: in the assay text read “by optical evaluation of CPE” for “by MTT assay”; for EC50: Human mastadenovirus C; procedure, shortened: as §3

Compound | EC50 (Coxsackievirus B5) [µM] | IC50 [1] [µM] | IC50 (MCF7) [µM] | IC50 (MIA PaCa-2) [µM] | IC50 (SW-620) [µM] | EC50 (Human alphaherpesvirus 1) [µM] | EC50 (Human echovirus 7) [µM] | IC50 (HeLa) [µM] | IC50 (NCI-H460) [µM] | EC50 (Human adenovirus 5) [µM] | Activity (Human alphaherpesvirus 1) | Activity (Human adenovirus 5)
c1ccc(-c2nc3cc(C4=NCCN4)ccc3[nH]2)nc1 | 4.3 | 12 | 12 | 16 | 19 | 56.7 | 0.63 | 16 | 22.5 | > 100 |  | 
N=C(N)c1ccc2[nH]c(-c3ccccn3)nc2c1 | 1.7 | 59.4 | ≥ 100 | > 100 | > 100 | > 100 | 3.2 | 82 | > 100 | > 100 |  | 
N=C(N)c1ccc2[nH]c(-c3cnc[nH]3)nc2c1 | > 100 | > 100 | 7.2 | 34 | > 100 |  | > 100 | > 100 | > 100 |  | inactive | inactive
Cn1cccc1-c1nc2cc(C3=NCCN3)ccc2[nH]1 | > 100 | 15.6 | 5 | 11.5 | 15 | 28.5 | > 100 | 20 | 38 | > 100 |  | 
COc1cc([C@@H]2c3cc4c(cc3[C@@H](O[C@@H]3O[C@@H]5CO[C@@H](C)O[C@H]5[C@H](O)[C@H]3O)[C@H]3COC(=O)[C@H]23)OCO4)cc(OC)c1O [ETOPOSIDE] |  |  |  |  |  |  |  | 2.9 | 0.2 |  |  | 
c1ncc(-c2nc3cc(C4=NCCN4)ccc3[nH]2)[nH]1 | > 100 | > 100 | ≥ 100 | > 100 | > 100 | > 100 | > 100 | > 100 | > 100 |  |  | inactive
CC(C)NC(=N)c1ccc2[nH]c(-c3cccn3C)nc2c1 | > 100 | > 100 | 20 | > 100 | > 100 |  | 23.2 | > 100 | > 100 |  | inactive | inactive
CC(C)NC(=N)c1ccc2[nH]c(-c3ccccn3)nc2c1 | 2.7 | 20.4 | 50 | 79 | > 100 | > 100 | 0.33 | > 100 | > 100 | 15.2 |  | 
Cn1cccc1-c1nc2cc(C(=N)N)ccc2[nH]1 | 3.5 | > 100 | 12 | > 100 | 84 | 30 | 5 | 70 | > 100 | 5.9 |  | 
CC(C)NC(=N)c1ccc2[nH]c(-c3cnc[nH]3)nc2c1 | > 100 | > 100 | 26 | > 100 | > 100 | > 100 | > 100 | > 100 | > 100 |  |  | inactive
